Source: the EternaBench riboswitch data

Test system: MS2 coat protein
Assay: apparent Kd, MS2 coat protein; higher = weaker binding; RNA-MaP array; FMN 200 µM where present
Outline: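 Designs on Illumina sequencing-chip clusters, transcribed by stalled E. coli RNA polymerase, were exposed to SNAP-549-labelled MS2 coat protein in doubling steps from 0.7 or 1.5 nM up to 3 µM, without and then with constant ligand. The buffer held 100 mM Tris-HCl pH 7.5, 80 mM KCl, 4 mM MgCl2, BSA, DTT, yeast tRNA and Tween-20. Apparent Kd values are medians of filtered per-cluster binding-curve fits to green signal normalised to red-channel RNA signal and control-cluster median Fmax.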

[1] = designed as: OFF switch for flavin mononucleotide, no ligand
[2] = ligand present: flavin mononucleotide, designed as: OFF switch for flavin mononucleotide
[3] = designed as: ON switch for flavin mononucleotide, no ligand
[4] = ligand present: flavin mononucleotide, designed as: ON switch for flavin mononucleotide

Sequence	apparent Kd [1]	apparent Kd [2]	apparent Kd [3]	apparent Kd [4]
CAUUAAUUAAUUAUAGUAUUUAUACAGGAUAUGUAACAUGAGGAUCACCCAUGUAUACAUGGGAAACAGAAGGGUAUUUAUAGA	32 nM	28.8 nM	–	–
CCACCAAUCGAGAAGGGCCCAUGUGCUACAUCGGCAGGAUAUCGACAUGAGGAUCACCCAUGUUGGCGAUCCUUUUUGGCGGAC	176 nM	35.9 nM	–	–
CCACGGUAUGUAGGAUAUGCAUAGCAUUGCUAUGCAGAAGGACAUGAGGAUCACCCAUGUAUGUAUUCCAUACUAAUCCCGUGU	6.29 nM	5.9 nM	–	–
CCACGUCACAUGAACAUGAGGAUCACCCAUGUAAAUUCUCAUGAGGAUAUGGAUCCUAAUUGGAUCCAGAAGGCGUGGACGUGG	–	–	1070 nM	461 nM
CCACGUCACAUGAACAUGAGGAUCACCCAUGUAACUAGACAUGAGGAUAUGGAUCCUAAUUGGAUCCAGAAGGCAUGGACGUGG	–	–	168 nM	29.2 nM
CCACGUCCCAUUAACAUGAGGAUCACCCAUGUCAAAAGACAUGAGGAUAUGCAUCCUAAUUGGAUGCAGAAGGCAUGGACGUGG	–	–	814 nM	87.1 nM
CCACGUGCUCAGAAGGGCUUUAAACACAAAUUAGCAGGAUAUGAGGACCGGUCGUGACAUGAGGAUCACCCAUGUUUUGUCUAG	–	–	38.6 nM	12.2 nM
CCAGAUAUGUGAGGAUAUAGAGUGGAAUACACUCUAGAAGGUAUGUGAGAACAUGAGGAUCACCCAUGUCAUUGAUUAUCUGGA	–	–	24.7 nM	24.6 nM
CCAGAUUUCACAGGAUAUAUUGAUGACAUGAGGAUCACCCAUGUACCGGCAGUAGAAGGGUGAACGCUCGUGACCACGUGCGUG	–	–	253 nM	134 nM
CCAGCGUAUGUGAGGAUAUGCUGGUCCUUGGAUCAGCAGAAGGCACAUGAGGAUCACCCAUGUGAGAGCGUUGG	25.7 nM	197 nM	–	–
CCAGGCUUCGAGAAGGACAUGAGGAUCACCCAUGUGCGUGUGAAGCAGCCGUGAGGCUGCAUCAUGUAGGAUAUCGGAGUCUGC	77.2 nM	538 nM	–	–
CCAGUGUUAGGAUAUGAUACUAAUGGAUAGCAUUCCGCAGUUUAGAAGGGACAUGAGGAUCACCCAUGUACGGG	144 nM	139 nM	–	–
CCAUAAAUGAUCCAUUUUUACUACAUGAGGAUCACCCAUGUGCAGGAUAUCGUGAAAGUUAAAUACGAGAAGGGCAAGAACUGC	218 nM	230 nM	–	–
CCAUCAGCGAACGAUACGAUUGGACAUGAGGAUCACCCAUGUAGAAGGACAGGAGAAUAACGGCUGUAGGAUAUACAUUUAGUG	58.4 nM	40.6 nM	–	–
CCAUCAGCGGGCGGAUCGGUUGGACAUGAGGAUCACCCAUGUAGAAGGACCGGUGGAUUCCGGCGGUAGGAUAUACAUUUGGUG	9.1 nM	16.3 nM	–	–
CCAUCAGCGGGCGUAUCGGUUGGACAUGAGGAUCACCCAUGUAGAAGGACAGGUGUAUUUCGGCUGUAGGAUAUACAUUUGGUG	26 nM	79.9 nM	–	–
CCAUCGAGUGUGAGGAUAUGCUGGUCCAUAGAUCAGCAGAAGGCACAUGAGGAUCACCCAUGUGGAGACGGUGG	41.7 nM	332 nM	–	–
CCAUCUUGUCGAGGAUAUAUUAACAUGACAUGAGACACAUGAGGAUCACCCAUGUAUGUUGUUGUAUAGAAGGCGACUACAUGA	–	–	50.4 nM	51.2 nM
CCAUGACAAAGUCAUGGUUAACGAACAUGAGGAUCACCCAUGUAGGAUAUGCUACUCAAAGAGUAGCAGAAGGACAUGUGCCUU	34.3 nM	259 nM	–	–

Sequence	apparent Kd [1]	apparent Kd [2]	apparent Kd [3]	apparent Kd [4]
CCAUGCAGUGUGAGGAUAUGCUGGUCCUUGGAUCAGCAGAAGGCACAUGAGGAUCACCCAUGUGAAUAGCGUGG	44.6 nM	356 nM	–	–
CCAUGGCUGUGAGGAUAUGUCUGACAAAGUCAGACAGAAGGCACAUGAGGAUCACCCAUGUGAGGAAAACCACAUUUGCCAUGG	5.81 nM	6.29 nM	–	–
CCAUGGCUGUUAGGAUAUGUCUGACAAAGUCAGACAGAAGGGACAUGAGGAUCACCCAUGUGAAGAAAACCACAUUUGCCAUGG	7.74 nM	7.72 nM	–	–
CCCAGUGCAUCAGGAUAUCCUCACAUGAGGAUCACCCAUGUAAUGAGCCGAGGAGAAGGGAUGUGAACUCCAGUUACCGAUCGU	–	–	267 nM	42.2 nM
CCCAUCAGAGGAUAUACAUGAGGAUCACCCAUGUCAAUCGAACGGGAUGGGAGGUUAGGUAGAAGGUUGUGGAA	15.2 nM	16.9 nM	–	–
CCCGGGCCUGUGAGGAUAUCGGGCCCGAAAGGGCCCGAGAAGGCACAUGAGGAUCACCCAUGUAAGGGUUUGGG	27.4 nM	19.7 nM	–	–
CCCGUGUAAGGAUAUGACAAUGGUAUCUUCGGAUACCAUUGUCAGAAGGUACAUGAGGAUCACCCAUGUAACAC	28.8 nM	108 nM	–	–
CCCGUGUGUUAAGGAUAUGGCAGGCGCGUUGAACCAGAAGGUAGCACAUGAGGAUCACCCAUGUGAAUGCUCACGAAUCGAGCG	31.3 nM	26.8 nM	–	–
CCCUCACAUGAGGAUCACCCAUGUCAGGAUAUCUAGUCAGACAGUGUAGCACUAAUGAAGAGAAGGGACGUAUG	25.6 nM	26.8 nM	–	–
CCCUCACAUGAGGAUCACCCAUGUCAGGAUAUUCGAGGCGCAAAUACGCCAAAUGCAGGAAGAAGGGACGUGCC	15.5 nM	22.4 nM	–	–
CCGAGGCUAGGAUAUUGACGAUAAUACAUGAGGAUCACCCAUGUGAGUCGUGUAUGCGCGCAAGAAGGAGUAAUAA	14 nM	17.6 nM	–	–
CCGCAAAUGCAGGAUAUCGUAUCGGAAACGAUACGAGAAGGGUAAACAUGAGGAUCACCCAUGUUCCUUAACGG	17.9 nM	17 nM	–	–
CCGCAUAAGCAGGAUAUCGUAUCGGAUACGAUACGAGAAGGGUUUACAUGAGGAUCACCCAUGUUCCUUAGCGG	29.7 nM	48.1 nM	–	–
CCGCCACAUGAGGAUCACCCAUGUCAGGAUAUCUAUCAUAGCAUCGAAAGAUGCGGGUAGAGAAGGGACUAUCC	28.8 nM	32.2 nM	–	–
CCGCCUCUAGUCAGGAUAUUUACGGAAGAGCACGAAGAGAAGGGACAUGAGGAUCACCCAUGUUUGAUCACGGC	30.5 nM	31.4 nM	–	–
CCGGAAAGGAAGGAUAUGCUAGACGAGAGUCUAGCAGAAGGUCCUACAUGAGGAUCACCCAUGUGGCCUCCCGG	139 nM	627 nM	–	–
CCGGAAAUAGAGGAUAUAGUACUGGAUACAGUACUAGAAGGCUAUACAUGAGGAUCACCCAUGUGUCCUACCGG	16 nM	32.4 nM	–	–
CCGGAAGUACAGGAUAUCGUAUCGGAUACGAUACGAGAAGGGUAUACAUGAGGAUCACCCAUGUGUCCUACCGG	29.3 nM	31.5 nM	–	–
CCGGAAUAGCAGGAUAUAGGAGUCGAUAGACACCUAGAAGGGCUGACAUGAGGAUCACCCAUGUGUCCUACCGG	81.2 nM	50.8 nM	–	–

Sequence	apparent Kd [1]	apparent Kd [2]	apparent Kd [3]	apparent Kd [4]
CCGGAAUCCUAGGAUAUGCUAGACGAGAGUCUAGCAGAAGGAGGAACAUGAGGAUCACCCAUGUGUCCUACCGG	17.7 nM	21 nM	–	–
CCGGAUACGGGUAGCCUGACAUGAGGAUCACCCAUGUGAUCCAAGGAUAUGGAUCCUAAUUGGAUCCAGAAGGUGGUUGGCUAC	–	–	682 nM	369 nM
CCGGAUACGGGUAGCCUGACAUGAGGAUCACCCAUGUGAUCCUAGGAUAUGGAUCCUAAUUGGAUCCAGAAGGAGGUUGGCUAC	–	–	860 nM	436 nM
CCGGAUUAGGAGGAUAUAGGAGUCGAUAGACACCUAGAAGGCCUAACAUGAGGAUCACCCAUGUGUCCUACCGG	21.9 nM	90.8 nM	–	–
CCGGCUGCUGUGAGGAUAUGCCUGUGCGCCCGCGGGCAGAAGGCACAUGAGGAUCACCCAUGUCCUGCGGUCCC	39 nM	41.2 nM	–	–
CCGUGGCAAGGAUAUACAUAGGAGAGGAAGGCAAGAGGUGGACAUGAGGAUCACCCAUGUAGAAGGUGCAGAUC	226 nM	236 nM	–	–
CCGUGGCAAGGAUAUACGUAGGAGAGGAAGGCAAGAGAAGGACAUGAGGAUCACCCAUGUAGAAGGUGCAGAUC	56.5 nM	56.5 nM	–	–
CCGUUACAUGAGGAUCACCCAUGUGAGGAUAUCGAUGUGACUAGCAGCGUGCGGGACUCGAGAAGGCACUUGGC	57.8 nM	41.5 nM	–	–
CCUAUGUGAGGAUAUGGUGUUGGCCACAGGGAAAAGGUCCUCCAGAAGGCACAUGAGGAUCACCCAUGUCGUGA	84.6 nM	158 nM	–	–
CCUCAGGCGGAGGAUAUCUAACAACAAUAACAAAGAGAAGGCCGCACAUGAGGAUCACCCAUGUGUAUGGGCCG	12.4 nM	22.8 nM	–	–
CCUCCACAUGAGGAUCACCCAUGUCAGGAUAUCGUGUGUGCGUUUUCGGUCUUUCGUGCGAGAAGGGACGUCUG	68.7 nM	62.9 nM	–	–
CCUCCAUCAUGAGGAUAUGGCACCUUAUUGGUGCCAGAAGGCAUGUCUUUUGACAUGAGGAUCACCCAUGUAAUAAAUUGGAGG	–	–	1280 nM	127 nM
CCUCCCUGAGGAUAUCCACCCUCAUACAUGAGGAUCACCCAUGUUCAACCCUGGGUUCCCGGAGAAGGCAGCCUCC	706 nM	650 nM	–	–
CCUCUGUAAGGAUAUACGGAGACGGCUGGAAUCAGUGGAAAGUAGAAGGUACAUGAGGAUCACCCAUGUGAGAC	21.1 nM	66.2 nM	–	–
CCUGUGUGAGGAUAUGGUGUUAAAAAAAAAAAAUAGCUCCUCCAGAAGGCACAUGAGGAUCACCCAUGUCGUGG	33.5 nM	69.2 nM	–	–
CCUGUUUGAUUCCUCUUAUACAUGAGGAUCACCCAUGUUAUCGAGGAUAUGCAUUAGAGUGUUUAGCAGAAGGCGAUGUAAUUG	6.12 nM	17.5 nM	–	–
CCUUAAAAGAUCCAAAAUUACAACAUGAGGAUCACCCAUGUGCAGGAUAUCGUGCCAGUGAUGUACGAGAAGGGCAGACUCUGC	147 nM	170 nM	–	–
CCUUUGAAGAUCCUAGUUUUCGACAUGAGGAUCACCCAUGUGCAGGAUAUCGUGCCAGUGAUGUGCGAGAAGGGCAGUCUCUGC	110 nM	112 nM	–	–
